We go through 2 compounds from ChEMBL document CHEMBL4354828, “Discovery of Taniborbactam (VNRX-5133): A Broad-Spectrum Serine- and Metallo-β-lactamase Inhibitor for Carbapenem-Resistant Bacterial Infections” (J Med Chem, 2020).

≈ marks a conversion by molar mass, not a printed value. Where only a bound is given, the exact number is not on record here.

Data set [1] deals with Klebsiella pneumoniae. The experiment in a line: Inhibition of OXA-232/OXA-9/TEM-1A/CTX-M-15/OXA-1 in Klebsiella pneumoniae CDC-0066 assessed as cefepime antibacterial activity at 8 ug/ml after 16 to 20 hrs by CLSI-based microbroth dilution method (Rvb > […] ug/ml). For orientation: In broth dilution the organism is exposed to a series of concentrations in liquid medium.
The subject of data set [2] is Klebsiella pneumoniae ATCC BAA-1705. Put plainly: Inhibition of KPC-2 in Klebsiella pneumoniae ATCC BAA 1705 assessed as piperacillin antibacterial activity at 16 ug/ml after 16 to 20 hrs by CLSI-based microbroth dilution method (Rvb > […] ug/ml).
Data set [3] has the same test system. The experiment in a line: Inhibition of KPC-2 in Klebsiella pneumoniae ATCC BAA 1705 assessed as meropenem antibacterial activity at 4 ug/ml after 16 to 20 hrs by CLSI-based microbroth dilution method (reference value: […] ug/ml).
The subject of data set [4] is Klebsiella pneumoniae. The experiment in a line: Inhibition of OXA-232/OXA-9/TEM-1A/CTX-M-15/OXA-1 in Klebsiella pneumoniae CDC-0066 assessed as meropenem antibacterial activity at 4 ug/ml after 16 to 20 hrs by CLSI-based microbroth dilution method (reference value: […] ug/ml).
For data set [5], the system named is Pseudomonas aeruginosa. Put plainly: Inhibition of VIM in Pseudomonas aeruginosa CDC-0457 assessed as piperacillin antibacterial activity at 16 ug/ml after 16 to 20 hrs by CLSI-based microbroth dilution method.
Data set [6] can be described thus: Inhibition of bacterial OXA-1 using nitrocefin as substrate preincubated for 15 mins followed by susbtrate addition and measured after 10 mins by spectrophotometric method. The arrangement: species or system Bacteria.
Data set [7] in a line: Inhibition of bacterial CMY-2 using nitrocefin as substrate preincubated for 15 mins followed by susbtrate addition and measured after 10 mins by spectrophotometric method. Also on record: species or system Bacteria.
For data set [8], the system named is Klebsiella pneumoniae. Put plainly: Inhibition of OXA-232/OXA-9/TEM-1A/CTX-M-15/OXA-1 in Klebsiella pneumoniae CDC-0066 assessed as piperacillin antibacterial activity at 16 ug/ml after 16 to 20 hrs by CLSI-based microbroth dilution method (Rvb > […] ug/ml).
For data set [9], the system named is Klebsiella pneumoniae. The experiment in a line: Inhibition of KPC-2/SHV12/TEM-1 in Klebsiella pneumoniae CDC-0361 assessed as piperacillin antibacterial activity at 16 ug/ml after 16 to 20 hrs by CLSI-based microbroth dilution method (Rvb > […] ug/ml).
Data set [10] in a line: Inhibition of bacterial NDM-1 using cefepime as substrate preincubated for 15 mins followed by susbtrate addition and measured after 10 mins by spectrophotometric method. The arrangement: species or system Bacteria.
In data set [11] the test system is Escherichia coli. The experiment in a line: Inhibition of NDM in Escherichia coli CDC-0452 assessed as meropenem antibacterial activity at 4 ug/ml after 16 to 20 hrs by CLSI-based microbroth dilution method (reference value: […] ug/ml).
The subject of data set [12] is Escherichia coli. Put plainly: Inhibition of NDM-1/CMY-6/OXA-1 in Escherichia coli CDC-0055 assessed as meropenem antibacterial activity at 4 ug/ml after 16 to 20 hrs by CLSI-based microbroth dilution method (reference value: […] ug/ml).
Data set [13] in a line: Inhibition of bacterial AmpC using nitrocefin as substrate preincubated for 15 mins followed by susbtrate addition and measured after 10 mins by spectrophotometric method. Also on record: species or system Bacteria.
For data set [14], the system named is Escherichia coli. Put plainly: Inhibition of NDM in Escherichia coli CDC-0452 assessed as cefepime antibacterial activity after 16 to 20 hrs by CLSI-based microbroth dilution method (reference value: […] ug/ml).
Data set [15] relates to Pseudomonas aeruginosa. The experiment in a line: Inhibition of VIM in Pseudomonas aeruginosa CDC-0457 assessed as cefepime antibacterial activity at 8 ug/ml after 16 to 20 hrs by CLSI-based microbroth dilution method.
Data set [16] is described as follows: Inhibition of bacterial CTX-M-15 using cefotaxime as substrate preincubated for 15 mins followed by susbtrate addition and measured after 10 mins by spectrophotometric method. The arrangement: species or system Bacteria.
Data set [17] in a line: Inhibition of bacterial OXA-48 using nitrocefin as substrate preincubated for 15 mins followed by susbtrate addition and measured after 10 mins by spectrophotometric method. The arrangement: species or system Bacteria.
Data set [18] relates to Escherichia coli. Put plainly: Inhibition of NDM in Escherichia coli CDC-0452 assessed as piperacillin antibacterial activity at 16 ug/ml after 16 to 20 hrs by CLSI-based microbroth dilution method (Rvb > […] ug/ml).
For data set [19], the system named is Klebsiella pneumoniae. The experiment in a line: Inhibition of VIM-27/CTX-M-15/SHV-11/OXA-1 in Klebsiella pneumoniae CDC-0040 assessed as piperacillin antibacterial activity at 16 ug/ml after 16 to 20 hrs by CLSI-based microbroth dilution method.
Data set [20] deals with Klebsiella pneumoniae. The experiment in a line: Inhibition of KPC-2/SHV12/TEM-1 in Klebsiella pneumoniae CDC-0361 assessed as cefepime antibacterial activity at 8 ug/ml after 16 to 20 hrs by CLSI-based microbroth dilution method (reference value: […] ug/ml).
Data set [21] is described as follows: Inhibition of bacterial IMP-1 using nitrocefin as substrate preincubated for 15 mins followed by susbtrate addition and measured after 10 mins by spectrophotometric method. The arrangement: species or system Bacteria.
The subject of data set [22] is Klebsiella pneumoniae. Put plainly: Inhibition of VIM-27/CTX-M-15/SHV-11/OXA-1 in Klebsiella pneumoniae CDC-0040 assessed as cefepime antibacterial activity at 8 ug/ml after 16 to 20 hrs by CLSI-based microbroth dilution method.
The test system of data set [23] is Klebsiella pneumoniae. Put plainly: Inhibition of VIM-27/CTX-M-15/SHV-11/OXA-1 in Klebsiella pneumoniae CDC-0040 assessed as meropenem antibacterial activity at 4 ug/ml after 16 to 20 hrs by CLSI-based microbroth dilution method.
Data set [24] can be described thus: Inhibition of bacterial VIM-2 using nitrocefin as substrate preincubated for 15 mins followed by susbtrate addition and measured after 10 mins by spectrophotometric method. Also on record: species or system Bacteria. The procedure, abridged:
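Purified β-lactamase inhibition. IC50 values are the average of duplicates unless otherwise indicated.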

In data set [25] the test system is Pseudomonas aeruginosa. The experiment in a line: Inhibition of KPC-2/PDC-42 in Pseudomonas aeruginosa CDC-0356 assessed as cefepime antibacterial activity at 8 ug/ml after 16 to 20 hrs by CLSI-based microbroth dilution method (Rvb > […] ug/ml).
Data set [26] relates to Pseudomonas aeruginosa. Put plainly: Inhibition of VIM in Pseudomonas aeruginosa CDC-0457 assessed as meropenem antibacterial activity at 4 ug/ml after 16 to 20 hrs by CLSI-based microbroth dilution method.
Data set [27] has as its system Pseudomonas aeruginosa. The experiment in a line: Inhibition of KPC-2/PDC-42 in Pseudomonas aeruginosa CDC-0356 assessed as piperacillin antibacterial activity at 16 ug/ml after 16 to 20 hrs by CLSI-based microbroth dilution method (Rvb > […] ug/ml).
The subject of data set [28] is Escherichia coli. Put plainly: Inhibition of NDM-1/CMY-6/OXA-1 in Escherichia coli CDC-0055 assessed as cefepime antibacterial activity at 8 ug/ml after 16 to 20 hrs by CLSI-based microbroth dilution method. The procedure, abridged: (§1)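 MDR β-lactamase-producing Gram-negative clinical isolates. […] MIC was reported as the inhibitor concentration that restores the partner's antibacterial activity.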

Data set [29] concerns Escherichia coli. Put plainly: Inhibition of NDM-1/CMY-6/OXA-1 in Escherichia coli CDC-0055 assessed as piperacillin antibacterial activity at 16 ug/ml after 16 to 20 hrs by CLSI-based microbroth dilution method. Summed up: as §1
The subject of data set [30] is Klebsiella pneumoniae. Put plainly: Inhibition of KPC-2/SHV12/TEM-1 in Klebsiella pneumoniae CDC-0361 assessed as meropenem antibacterial activity at 4 ug/ml after 16 to 20 hrs by CLSI-based microbroth dilution method (reference value: […] ug/ml).
Data set [31] concerns Pseudomonas aeruginosa. The experiment in a line: Inhibition of KPC-2/PDC-42 in Pseudomonas aeruginosa CDC-0356 assessed as meropenem antibacterial activity at 4 ug/ml after 16 to 20 hrs by CLSI-based microbroth dilution method (reference value: […] ug/ml).
Data set [32] is described as follows: Inhibition of bacterial SHV-5 using cefotaxime as substrate preincubated for 15 mins followed by susbtrate addition and measured after 10 mins by spectrophotometric method. Also on record: species or system Bacteria.
Data set [33] is described as follows: Inhibition of bacterial KPC-2 using imipenem as substrate preincubated for 15 mins followed by susbtrate addition and measured after 10 mins by spectrophotometric method. Also on record: species or system Bacteria.
A short description of data set [34]: AUC (infinity) in mouse at 10 mg/kg, iv after 1 to 6 hrs by LC-MS/MS analysis. Type of data set: ADME, organism-based. Also on record: dose 10 mg/kg, time infinity, route intravenous. The settings on record: in vivo.

As usually defined, the IC50 is the midpoint of a concentration-inhibition curve. For `O=C(O)C[C@@H]1CC[C@H](NC(=O)Cc2cccs2)B(O)O1` [VABORBACTAM], the MIC was greater than 16 µg/mL in data set [1]; greater than 16 µg/mL in [2]; 0.03 µg/mL (≈ 0.101 µM) in data set [3]; greater than 16 µg/mL in data set [4]; greater than 16 µg/mL in [5]; greater than 16 µg/mL in [8]. Moreover, the MIC in data set [9], in data set [11], in data set [12], in data set [14], in [15] and in data set [18] was greater than 16 µg/mL throughout. Moreover, the MIC in data set [19], in data set [20], in data set [22], in data set [23], in data set [25] and in data set [26] was greater than 16 µg/mL in each case. Further, the MIC was greater than 16 µg/mL in data set [27]; greater than 16 µg/mL in data set [28]; greater than 16 µg/mL in data set [29]; 0.06 µg/mL (≈ 0.202 µM) in data set [30]; 8 µg/mL (≈ 26.9 µM) in data set [31]. Moreover, the half-maximal inhibitory concentration (IC50) was 7900 nM in [6]; 220 nM in data set [7]; greater than 100000 nM in data set [10]; 90 nM in data set [13]; 420 nM in data set [16]; 38800 nM in data set [17]. Also, the IC50 in [21] is greater than 100000 nM; in [24], greater than 100000 nM; in [32] it was 440 nM; in data set [33], 100 nM.

The AUC(0-inf) is total exposure, with the tail of the curve extrapolated. `CO/N=C(\C(=O)N[C@@H]1C(=O)N2C(C(=O)[O-])=C(C[N+]3(C)CCCC3)CS[C@H]12)c1csc(N)n1`: the total exposure AUC(0-inf) in data set [34] was determined as 15800 ng·h/mL.
